This is an account of results in ChEMBL document CHEMBL1124154, “Polycyclic aryl- and heteroarylpiperazinyl imides as 5-HT1A receptor ligands and potential anxiolytic agents: synthesis and structure-activity relationship studies” (J Med Chem, 1988).

Series [1] deals with Rattus norvegicus. The series is described as follows: Concentration required to produce 50% block in avoidance responding in conditioned avoidance response test in rat following peroral administration. It is filed as functional. The method, boiled down:
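Previously trained rats were given compound po at pretreatment time to at least five rats per dose in a conditioned avoidance paradigm (shelf-jump or discrete trial). A control session preceded each drug run. Trials without avoidance were counted as a % of total trials, with control set at 100%. AB50 came from a least-squares dose-effect regression line.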

The species named for series [2] is Rattus norvegicus. The series is described as follows: Concentration required to produce 50% block in avoidance responding in conditioned avoidance response test in rat. It is filed as functional. The method, boiled down:
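Trained rats in shelf-jump and/or discrete-trial conditioned avoidance paradigms. Drug given ip or po to at least five rats per dose, with a control session before each drug run. Trials without avoidance (avoidance block) were counted per dose as a percentage of total trials, with control set at 100%. AB50 was taken from a least-squares dose-effect regression line.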

The target in another series is D(2) dopamine receptor (Rattus norvegicus, UniProt P61169). The series is described as follows: In vitro inhibition of [3H]spiperone binding to Dopamine receptor D2 from rat brain limbic tissue. It is filed as tissue-based, Limbic system. The method, boiled down:
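Limbic tissue (nucleus accumbens, septum, olfactory tubercle) from Sprague-Dawley rats, washed membranes at 0.2-0.3 mg protein. Incubated with 0.3 nM [3H]spiroperidol and a range of drug concentrations, 10 min at 37 °C, in Tris buffer pH 7.1 with NaCl, KCl, CaCl2, ascorbate and pargyline. Filtered through GF/B and counted by scintillation. Nonspecific binding defined with 1 μM (+)-butaclamol.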

The target of series [3] is T1, 5-hydroxytryptamine receptor 1A (Rattus norvegicus, UniProt P19327).
T1 sequence (P19327 whole entry): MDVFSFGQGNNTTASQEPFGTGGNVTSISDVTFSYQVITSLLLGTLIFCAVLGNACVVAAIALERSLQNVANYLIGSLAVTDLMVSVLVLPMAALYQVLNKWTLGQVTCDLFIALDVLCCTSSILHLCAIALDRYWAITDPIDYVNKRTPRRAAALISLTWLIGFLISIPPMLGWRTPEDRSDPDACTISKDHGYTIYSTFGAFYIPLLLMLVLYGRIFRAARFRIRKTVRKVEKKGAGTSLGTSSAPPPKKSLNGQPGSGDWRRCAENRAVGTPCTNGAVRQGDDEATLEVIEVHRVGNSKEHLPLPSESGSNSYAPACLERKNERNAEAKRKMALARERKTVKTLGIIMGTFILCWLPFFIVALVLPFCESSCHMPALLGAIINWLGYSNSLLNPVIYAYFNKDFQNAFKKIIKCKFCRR
The series is described as follows: In vitro inhibition of [3H]-8-hydroxy-2-(di-n-propylamino)tetralin binding to 5-hydroxytryptamine 1A receptor from rat hippocampal tissue.

Series [4] is described as follows: Partition coefficient (logP). It is filed as physicochemical. The settings on record: octanol/water.
For series [5], the target named is D(2) dopamine receptor (Rattus norvegicus) (UniProt P61169). The series is described as follows: In vitro inhibition of [3H]spiperone binding to dopamine receptor D2 from rat brain limbic tissue at 1 uM. It is filed as tissue-based. The settings on record: Limbic system.
Sequence of D(2) dopamine receptor (Rattus norvegicus) (P61169 whole entry): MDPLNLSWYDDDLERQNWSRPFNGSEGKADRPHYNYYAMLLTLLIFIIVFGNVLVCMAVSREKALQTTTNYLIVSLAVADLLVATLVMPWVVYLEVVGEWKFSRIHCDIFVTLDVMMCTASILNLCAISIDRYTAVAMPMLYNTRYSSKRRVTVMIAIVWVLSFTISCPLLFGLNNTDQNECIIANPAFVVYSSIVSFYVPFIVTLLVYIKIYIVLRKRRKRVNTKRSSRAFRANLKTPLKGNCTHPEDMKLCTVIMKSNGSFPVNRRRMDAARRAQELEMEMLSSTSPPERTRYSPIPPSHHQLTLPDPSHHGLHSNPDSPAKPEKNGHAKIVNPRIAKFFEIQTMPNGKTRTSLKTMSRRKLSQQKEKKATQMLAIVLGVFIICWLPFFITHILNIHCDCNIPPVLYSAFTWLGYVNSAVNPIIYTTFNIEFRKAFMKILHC
Series [6] is described as follows: Ratio of ED50 stereotyped behavior in mice. It is filed as functional.
Series [7] deals with Mus musculus. The series is described as follows: Inhibition of apomorphine induced stereotyped behavior in mice after intraperitoneal administration. As to conditions: ip. It is filed as functional. The method, boiled down:
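Male CF-1 mice (20-25 g, acclimated ≥3 days) received ip compound in 0.25% Tween 80 at 1, 10, 30 and 60 mg/kg (six/dose), alongside vehicle controls. After 30 min they were challenged with apomorphine 1 mg/kg sc. Stereotypy was scored every 5 min and totaled over the 30-min session.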

The subject of series [8] is Mus musculus. The series is described as follows: Inhibition of apomorphine induced climbing behavior in mice after intraperitoneal administration. It is filed as functional. As to conditions: ip. The method, boiled down: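 Male CF-1 mice (20-25 g), acclimated at least 3 days, received compound in 0.25% Tween 80 ip at 1, 10, 30 and 60 mg/kg (six/dose) or vehicle. 30 min later they were challenged with apomorphine 1 mg/kg sc. Climbing was scored every 5 min and totaled over 30 min.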

In series [9] the target is T2, 5-hydroxytryptamine receptor 1A (Rattus norvegicus) (UniProt P19327).
T2 sequence (whole entry): T1 sequence (P19327 whole entry)
The series is described as follows: In vitro inhibition of [3H]-8-hydroxy-2-(di-n-propylamino)tetralin binding to 5-hydroxytryptamine 1A receptor from rat hippocampal tissue at 1 uM. The settings on record: Hippocampus.

Series [10] has as its target T2, 5-hydroxytryptamine receptor 1A (Rattus norvegicus). The series is described as follows: In vitro inhibition of [3H]-8-hydroxy-2-(di-n-propylamino)tetralin binding to 5-hydroxytryptamine 1A receptor from rat hippocampal tissue. The settings on record: Hippocampus; concentration not given here.
Series [11] deals with D(2) dopamine receptor (Rattus norvegicus) (UniProt P61169). The series is described as follows: In vitro inhibition of [3H]spiperone binding to Dopamine receptor D2 from rat brain limbic tissue at 10 uM. It is filed as tissue-based. As to conditions: Limbic system.
The test system of series [12] is Mus musculus. The series is described as follows: Inhibition of apomorphine induced stereotyped behavior (i.p.). It is filed as functional. The settings on record: ip.

Sequence of D(2) dopamine receptor (P61169 whole entry): as above

For `O=C1CC2(CCCC2)CC(=O)N1CCCCN1CCN(c2ncccn2)CC1` [BUSPIRONE], the AB50 was determined as 32 mg/kg with Rattus norvegicus [1] and 5 mg/kg in the series listed under Rattus norvegicus [2].

For the compound `O=C1C2C3C=CC(C3)C2C(=O)N1CCCCN1CCN(c2ncccn2)CC1` (centres undefined), the Ki (usually a measure of affinity in units of concentration, obtained from inhibition or displacement) on D(2) dopamine receptor stood at 248 nM; in series [3], 42 nM. Further, the AB50 in the series listed under Rattus norvegicus [2] was 5 mg/kg. Also, the logP (commonly a log measure of how a compound divides between an organic and an aqueous phase) in series [4] was 1.36.

For `Cl.O=C1C2C3C=CC(CCC3)C2C(=O)N1CCCCN1CCN(c2ncccn2)CC1` (centres undefined), the AB50 in the series listed under Rattus norvegicus [2] was found to be 40 mg/kg. In addition, the inhibition (commonly the share of the control response that was lost under treatment) in series [5] came out at 53%. For the same compound, the logP in series [4] turned out to be 1.94.

With `Cl.O=C1C2C3CCC(C4CCC43)C2C(=O)N1CCCCN1CCN(c2ncccn2)CC1` (centres undefined), the Ki on D(2) dopamine receptor was 53 nM; in [3], 1 nM. Also, the AB50 in the series listed under Rattus norvegicus [2] stood at 40 mg/kg. Moreover, the log partition coefficient (logP) in series [4] amounted to 2.09.

`Cl.O=C1C2C3C=CC(C4CCC34)C2C(=O)N1CCCCN1CCN(c2cnccn2)CC1` (centres undefined): the AB50 in the series listed under Rattus norvegicus [2] stood at 60 mg/kg. In series [5], this compound yielded an inhibition of 48%. Moreover, the Ratio in series [6] is on record as 2.1. The ED50 – broadly, the dose that gives a 50% effect, or the effect in half of the subjects – in the series on Mus musculus [7] stood at 32 mg/kg; in the series on Mus musculus [8] it was 15 mg/kg.

In the case of `Cl.O=C1C2C3C=CC(C4CC34)C2C(=O)N1CCCCN1CCN(c2cnccn2)CC1` (centres undefined), the figures for the inhibition in series [9] and in series [5] were 68% and 33%, respectively. The compound also registered an AB50 in the series listed under Rattus norvegicus [2] of 49 mg/kg. In [6], the Ratio came to 2.35. In addition, the ED50 with Mus musculus [7] was 33 mg/kg; in the series on Mus musculus [8], 14 mg/kg.

On to `Cl.O=C1C2C3C=CC(C4CCC34)C2C(=O)N1CCCCN1CCN(c2ccc(C(F)(F)F)cn2)CC1` (centres undefined), for which the inhibition was 72% in [10] and 65% in [5]. Also, the AB50 in the series listed under Rattus norvegicus [2] was above 40 mg/kg.

Consider `Cl.O=C1C2C3C=CC(C4CCC34)C2C(=O)N1CCCCN1CCN(c2ncccn2)CC1` (centres undefined), for which the AB50 in the series listed under Rattus norvegicus [2] is 47 mg/kg. In addition, in [3], the Ki was 1.3 nM. Also, the logP in [4] was 2.02.

Compound `CC(C)=C1C2C=CC1C1C(=O)N(CCCCN3CCN(c4ncccn4)CC3)C(=O)C21.Cl` (centres undefined) came in with an AB50 in the series listed under Rattus norvegicus [2] above 40 mg/kg. In [11], this compound gave an inhibition of 50%.

Consider `Cl.O=C1C2C3C=CC(C4CC34)C2C(=O)N1CCCCN1CCN(c2ncccn2)CC1` (centres undefined), for which the Ki at D(2) dopamine receptor stood at 488 nM; in [3] it was 38 nM. For the same compound, the AB50 in the series listed under Rattus norvegicus [2] was 40 mg/kg. The logP in series [4] stood at 1.73.

The compound `Cl.O=C1C2C3C=CC(C4C=CC43)C2C(=O)N1CCCCN1CCN(c2ncccn2)CC1` (centres undefined) yielded an AB50 in the series filed under Rattus norvegicus [2] of 13 mg/kg. The inhibition in series [5] is 59%. Further, the Ratio in [6] worked out at 7.6. In addition, the logP in series [4] amounted to 1.79.

Regarding `COc1ccccc1N1CCN(CCCCN2C(=O)C3C4C=CC(C5CC45)C3C2=O)CC1.Cl` (centres undefined), the results for the Ki (at D(2) dopamine receptor; in series [3]) were 16 nM and 1.3 nM, respectively. Also, the AB50 in the series filed under Rattus norvegicus [2] was 40 mg/kg. In addition, in [6], the Ratio was 1. Further, the ED50 in the series on Mus musculus [7] and with Mus musculus [12] was 10 mg/kg in each case.

As for `O=C1c2ccccc2S(=O)(=O)N1CCCCN1CCN(c2ncccn2)CC1` [IPSAPIRONE], the AB50 is 42 mg/kg with Rattus norvegicus [1] and 19 mg/kg in the series filed under Rattus norvegicus [2]. In series [3], affinity was put at a Ki of 10 nM.
